ChEMBL document CHEMBL2331269, “Design and synthesis of amphiphilic xanthone-based, membrane-targeting antimicrobials with improved membrane selectivity” (J Med Chem, 2013)
Converted amounts (≈) assume the structure as drawn. The source made the active and inactive calls. The rule behind the calls is not given here.

How the values were obtained:
[1] = Partition coefficient, log P of the compound by HPLC analysis; assay type: physicochemical; conditions: octanol/water
Outline: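 Partition coefficient measured by HPLC following OECD guidelines for the testing of chemicals.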

[2] = Hemolytic activity against rabbit erythrocytes after 60 mins by spectrophotometric analysis; assay type: ADME, cell-based, Oryctolagus cuniculus, Erythrocyte
Staphylococcus aureus [3] = test: Antibacterial activity against methicillin-resistant Staphylococcus aureus clinical isolate DM21455 after 20 to 22 hrs by CLSI broth macro-dilution method; assay type: functional
Staphylococcus aureus [4] = test: Antibacterial activity against Staphylococcus aureus ATCC 29213 after 20 to 22 hrs by CLSI broth macro-dilution method; assay type: functional
[5] = Dissociation constant, pKa of the compound; assay type: physicochemical
Staphylococcus aureus [6] = test: Antibacterial activity against methicillin-resistant Staphylococcus aureus DR42412 obtained from sputum isolate after 20 to 22 hrs by CLSI broth macro-dilution method; assay type: functional
Staphylococcus aureus [7] = test: Antibacterial activity against methicillin-resistant Staphylococcus aureus DM21595 obtained from wound isolate after 20 to 22 hrs by CLSI broth macro-dilution method; assay type: functional
Staphylococcus aureus [8] = test: Antibacterial activity against methicillin-resistant Staphylococcus aureus DM09808R obtained from eye isolate after 20 to 22 hrs by CLSI broth macro-dilution method; assay type: functional
Staphylococcus aureus [9] = test: Antibacterial activity against methicillin-resistant Staphylococcus aureus ATCC […] after 20 to 22 hrs by CLSI broth macro-dilution method; assay type: functional
[10] = Toxicity against New Zealand White rabbit corneal epithelium assessed as effect on wound closure at 50 ug/ml by Slit lamp photography relative to control; assay type: tissue-based, Oryctolagus cuniculus, Cornea; conditions: in vivo
Outline: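 A 5 mm corneal epithelial abrasion was made with a sterile trephine and the epithelium removed with a mini blade. Eyes were treated with saline, vancomycin 50 μg/mL, or agent 50 μg/mL. Wound closure was tracked over time from fluorescein-stained photographs of defect size.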

Staphylococcus aureus [11] = test: Antibacterial activity against methicillin-resistant Staphylococcus aureus DM21595 assessed as log reduction in CFU at 0.5 X MIC to 4 X MIC after 24 hrs by surface-spread plate method relative to control; assay type: functional
Staphylococcus aureus [12] = test: Antibacterial activity against methicillin-resistant Staphylococcus aureus ATCC 700699 assessed as log reduction in CFU at 0.5 X MIC to 4 X MIC after 24 hrs by surface-spread plate method relative to control; assay type: functional
Staphylococcus aureus [13] = test: Antibacterial activity against methicillin-resistant Staphylococcus aureus DM42412 assessed as log reduction in CFU at 0.5 X MIC to 4 X MIC after 24 hrs by surface-spread plate method relative to control; assay type: functional
Staphylococcus aureus [14] = test: Antibacterial activity against methicillin-resistant Staphylococcus aureus DM09808R assessed as log reduction in CFU at 0.5 X MIC to 4 X MIC after 24 hrs by surface-spread plate method relative to control; assay type: functional
Staphylococcus aureus [15] = test: Antibacterial activity against methicillin-resistant Staphylococcus aureus DM21455 assessed as log reduction in CFU at 0.5 X MIC to 4 X MIC after 24 hrs by surface-spread plate method relative to control; assay type: functional
[16] = Selectivity ratio of HC50 for rabbit erythrocyte to MIC99 for Staphylococcus aureus ATCC 29213; assay type: functional
[17] = Selectivity ratio of HC50 for rabbit erythrocyte to MIC99 for methicillin-resistant Staphylococcus aureus clinical isolate DM21455; assay type: functional
Staphylococcus aureus [18] = test: Antibacterial activity against methicillin-resistant Staphylococcus aureus DM21595 assessed as log reduction in CFU at 0.5 X MIC to 4 X MIC after 8 hrs by surface-spread plate method relative to control; assay type: functional, organism-based
Staphylococcus aureus [19] = test: Antibacterial activity against methicillin-resistant Staphylococcus aureus ATCC 700699 assessed as log reduction in CFU at 0.5 X MIC to 4 X MIC after 8 hrs by surface-spread plate method relative to control relative to control; assay type: functional, organism-based
Staphylococcus aureus [20] = test: Antibacterial activity against methicillin-resistant Staphylococcus aureus DM42412 assessed as log reduction in CFU at 0.5 X MIC to 4 X MIC after 8 hrs by surface-spread plate method relative to control; assay type: functional, organism-based
Staphylococcus aureus [21] = test: Antibacterial activity against methicillin-resistant Staphylococcus aureus DM21455 assessed as log reduction in CFU at 0.5 X MIC to 4 X MIC after 8 hrs by surface-spread plate method relative to control; assay type: functional, organism-based
Staphylococcus aureus [22] = test: Antibacterial activity against methicillin-resistant Staphylococcus aureus DM09808R assessed as log reduction in CFU at 0.5 X MIC to 4 X MIC after 8 hrs by surface-spread plate method relative to control; assay type: functional, organism-based
Klebsiella pneumoniae = test: Antibacterial activity against Klebsiella pneumoniae ATCC 10031 after 20 to 22 hrs by CLSI broth macro-dilution method; assay type: functional
Pseudomonas aeruginosa = test: Antibacterial activity against Pseudomonas aeruginosa ATCC 27853 after 20 to 22 hrs by CLSI broth macro-dilution method; assay type: functional
Staphylococcus aureus [23] = test: Antimicrobial activity against in Staphylococcus aureus assessed as disruption of bacterial membrane at 10 uM by fluorescence microscopy; assay type: functional, organism-based
Outline: (§1)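 S. aureus DM4001 treated with 10 μM agent and incubated with the membrane-impermeant nucleic-acid dye SYTOX Green. Permeabilization was read as increased fluorescence intensity and confirmed by fluorescence microscopy counting green-stained cells.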

Staphylococcus aureus [24] = test: Antimicrobial activity against Staphylococcus aureus assessed as disruption of bacterial membrane at 10 uM by SYTOX green uptake assay; assay type: functional, organism-based; outline: as §1

COc1c(OCCCCn2cncn2)cc2oc3cc(OCCCCn4cncn4)c(CC=C(C)C)c(O)c3c(=O)c2c1CC=C(C)C
logP [1]: 11.08 | HC50 at 1 h [2]: > 200 µM | MIC99 (Staphylococcus aureus [3]): > 200 µg/mL | MIC99 (Staphylococcus aureus [4]): > 200 µg/mL | pKa [5]: 2.2

CN[C@H](CC(C)C)C(=O)N[C@H]1C(=O)N[C@@H](CC(N)=O)C(=O)N[C@H]2C(=O)N[C@H]3C(=O)N[C@H](C(=O)N[C@H](C(=O)O)c4cc(O)cc(O)c4-c4cc3ccc4O)[C@H](O)c3ccc(c(Cl)c3)Oc3cc2cc(c3O[C@@H]2O[C@H](CO)[C@@H](O)[C@H](O)[C@H]2O[C@H]2C[C@](C)(N)[C@H](O)[C@H](C)O2)Oc2ccc(cc2Cl)[C@H]1O [VANCOMYCIN]
MIC (Staphylococcus aureus [6]): 0.78 µg/mL (≈ 0.538 µM) | MIC (Staphylococcus aureus [7]): 0.39 µg/mL (≈ 0.269 µM) | MIC (Staphylococcus aureus [8]): 0.39 µg/mL (≈ 0.269 µM) | MIC (Staphylococcus aureus [9]): 6.25 µg/mL (≈ 4.31 µM) | MIC99 (Staphylococcus aureus [3]): 0.78 µg/mL (≈ 0.538 µM) | Activity [10]: Non-toxic | FC (Staphylococcus aureus [11]): 3 | FC (Staphylococcus aureus [12]): 3 | FC (Staphylococcus aureus [13]): 3 | FC (Staphylococcus aureus [14]): 3 | FC (Staphylococcus aureus [15]): 3

CCN(CC)CCCCCOc1cc2oc3cc(OCCCCCN(CC)CC)c(OC)c(CC=C(C)C)c3c(=O)c2c(O)c1CC=C(C)C
logP ([1]; read-out: logP): 7.55 | Selectivity ratio [16]: 9 | Selectivity ratio [17]: 18 | HC50 at 1 h [2]: 14 µM | MIC99 (Staphylococcus aureus [3]): 0.78 µg/mL (≈ 1.13 µM) | MIC99 (Staphylococcus aureus [4]): 1.56 µg/mL (≈ 2.25 µM) | pKa [5]: 11

CCCCCCCCCC(=O)N[C@@H](Cc1c[nH]c2ccccc12)C(=O)N[C@H](CC(N)=O)C(=O)N[C@@H](CC(=O)O)C(=O)N[C@@H]1C(=O)NCC(=O)N[C@@H](CCCN)C(=O)N[C@@H](CC(=O)O)C(=O)N[C@H](C)C(=O)N[C@@H](CC(=O)O)C(=O)NCC(=O)N[C@H](CO)C(=O)N[C@@H]([C@H](C)CC(=O)O)C(=O)N[C@@H](CC(=O)c2ccccc2N)C(=O)O[C@@H]1C
MIC (Staphylococcus aureus [6]): 0.195 µg/mL (≈ 0.12 µM) | MIC (Staphylococcus aureus [7]): 0.78 µg/mL (≈ 0.481 µM) | MIC (Staphylococcus aureus [8]): 0.195 µg/mL (≈ 0.12 µM) | MIC (Staphylococcus aureus [9]): 0.78 µg/mL (≈ 0.481 µM) | MIC99 (Staphylococcus aureus [3]): 0.78 µg/mL (≈ 0.481 µM) | Activity (Staphylococcus aureus [18]): inactive | Activity (Staphylococcus aureus [19]): inactive | Activity (Staphylococcus aureus [20]): inactive | Activity (Staphylococcus aureus [21]): inactive | Activity (Staphylococcus aureus [22]): inactive

COc1c(OCCCCN2CCCCC2)cc2oc3cc(OCCCCN4CCCCC4)c(CC=C(C)C)c(O)c3c(=O)c2c1CC=C(C)C
logP ([1]; read-out: logP): 6.93 | Selectivity ratio [16]: 24.7 | Selectivity ratio [17]: 12.3 | HC50 at 1 h [2]: 19.3 µM | MIC99 (Staphylococcus aureus [3]): 1.56 µg/mL (≈ 2.26 µM) | MIC99 (Staphylococcus aureus [4]): 0.78 µg/mL (≈ 1.13 µM) | pKa [5]: 11.2

COc1c(OCCCCN2CCCC2)cc2oc3cc(OCCCCN4CCCC4)c(CC=C(C)C)c(O)c3c(=O)c2c1CC=C(C)C
logP ([1]; read-out: logP): 6.63 | Selectivity ratio [16]: 16 | Selectivity ratio [17]: 16 | HC50 at 1 h [2]: 25 µM | MIC99 (Staphylococcus aureus [3]): 1.56 µg/mL (≈ 2.36 µM) | MIC99 (Staphylococcus aureus [4]): 1.56 µg/mL (≈ 2.36 µM) | pKa [5]: 11.3

CCN(CC)CCCCCCOc1cc2oc3cc(OCCCCCCN(CC)CC)c(OC)c(CC=C(C)C)c3c(=O)c2c(O)c1CC=C(C)C
logP ([1]; read-out: logP): 8.39 | Selectivity ratio [16]: 17 | Selectivity ratio [17]: 17 | HC50 at 1 h [2]: 26.5 µM | MIC99 (Staphylococcus aureus [3]): 1.56 µg/mL (≈ 2.16 µM) | MIC99 (Staphylococcus aureus [4]): 1.56 µg/mL (≈ 2.16 µM) | pKa [5]: 11

COc1c(OCCCCn2cccn2)cc2oc3cc(OCCCCn4cccn4)c(CC=C(C)C)c(O)c3c(=O)c2c1CC=C(C)C
logP [1]: 9.28 | HC50 at 1 h [2]: > 200 µM | MIC99 (Staphylococcus aureus [3]): > 200 µg/mL | MIC99 (Staphylococcus aureus [4]): > 200 µg/mL | pKa [5]: 2.52

COc1c(OCCCCN2CCOCC2)cc2oc3cc(OCCCCN4CCOCC4)c(CC=C(C)C)c(O)c3c(=O)c2c1CC=C(C)C
logP ([1]; read-out: logP): 5.42 | HC50 at 1 h [2]: > 200 µM | MIC99 (Staphylococcus aureus [3]): > 200 µg/mL | MIC99 (Staphylococcus aureus [4]): > 200 µg/mL | pKa [5]: 8.36

COc1c(O)cc2oc3cc(O)c(CC=C(C)C)c(O)c3c(=O)c2c1CC=C(C)C [MANGOSTIN]
MIC (Klebsiella pneumoniae): > 200 µg/mL | logP ([1]; read-out: logP): 6.75 | MIC (Pseudomonas aeruginosa): > 200 µg/mL | Selectivity ratio [16]: 5.77 | Selectivity ratio [17]: 5.77 | HC50 at 1 h [2]: 9 µM | MIC99 (Staphylococcus aureus [3]): 1.56 µg/mL (≈ 3.8 µM) | MIC99 (Staphylococcus aureus [4]): 1.56 µg/mL (≈ 3.8 µM)

CCN(CC)CCCOc1cc2oc3cc(OCCCN(CC)CC)c(OC)c(CC=C(C)C)c3c(=O)c2c(O)c1CC=C(C)C
logP ([1]; read-out: logP): 6.27 | Selectivity ratio [16]: 20.9 | Selectivity ratio [17]: 41.7 | HC50 at 1 h [2]: 16.3 µM | MIC99 (Staphylococcus aureus [3]): 0.39 µg/mL (≈ 0.612 µM) | MIC99 (Staphylococcus aureus [4]): 0.78 µg/mL (≈ 1.22 µM) | pKa [5]: 11

COc1c(OCCCCBr)cc2oc3cc(OCCCCBr)c(CC=C(C)C)c(O)c3c(=O)c2c1CC=C(C)C
HC50 at 1 h [2]: > 200 µM | MIC99 (Staphylococcus aureus [3]): > 200 µg/mL | MIC99 (Staphylococcus aureus [4]): > 200 µg/mL | Activity (Staphylococcus aureus [23]): inactive | Activity (Staphylococcus aureus [24]): inactive
